Active and inactive are the calls of the source. The rule behind the calls is not given here.
Legend:
[1] = target: T1, Potassium channel subfamily K member 18 (Homo sapiens) (UniProt Q7Z418); assay: Activation of recombinant human TRESK expressed in HEK293T cells assessed as increase in K+ current amplitude at 10 uM by whole cell voltage clamp electrophysiological analysis; assay type: cell-based
T1 sequence (whole entry): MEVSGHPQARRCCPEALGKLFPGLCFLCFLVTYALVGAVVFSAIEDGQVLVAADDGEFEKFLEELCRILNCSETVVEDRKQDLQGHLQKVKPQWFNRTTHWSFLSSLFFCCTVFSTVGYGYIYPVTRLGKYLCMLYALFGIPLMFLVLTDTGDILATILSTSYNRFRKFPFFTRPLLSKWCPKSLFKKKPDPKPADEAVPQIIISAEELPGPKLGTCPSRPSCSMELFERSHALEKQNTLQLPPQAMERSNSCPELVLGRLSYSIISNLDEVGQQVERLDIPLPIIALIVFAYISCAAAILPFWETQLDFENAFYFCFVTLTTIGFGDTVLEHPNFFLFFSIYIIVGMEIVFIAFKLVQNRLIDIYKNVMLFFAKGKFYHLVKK
In short: (§1)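 HEK-293T cells transiently transfected with the human K2P channel. Whole-cell clamp at -60 mV, 500-ms ramp -120 to +60 mV. Pipette 140 KCl (pH 7.4), external 145 NaCl/4 KCl (pH 7.3). Compound 10 μM, diluted from 10 mM DMSO stock into external solution.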

Mus musculus [2] = assay: Analgesic activity in cerulein-induced mouse model of acute pancreatitis assessed as reduction in pancreatic inflammatory infiltration at 10 mg/kg, ip administered at 2 hrs interval for 10 hrs starting from post-first cerulein challenge and measured 12 hrs post-first cerulein challenge by H and E staining based histopathological analysis; assay type: functional, organism-based
In short: (§2)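 Cerulein pancreatitis: 7 hourly i.p. injections of 50 µg/kg; 10 mg/kg compound i.p. at 2, 4, 6, 8 and 10 h. Mice killed at 12 h and pancreas harvested for MPO activity and H&E histology. Ten random fields per slide scored blind by two observers for edema, inflammatory infiltration and acinar necrosis; n = 6.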

Mus musculus [3] = assay: Analgesic activity in CFA-induced mouse model of chronic inflammatory pain assessed as increase in paw withdrawal latency at 5 mg/kg, ip measured up to 60 mins by Hargreaves test; assay type: functional, organism-based
In short: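 CFA (20 μl) injected subcutaneously into the left hindpaw of mice. Compound given i.p. in 5% DMSO/5% Tween 80/90% saline. Heat withdrawal latency recorded with a 5 min inter-stimulation period.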

[4] = target: T2, Potassium channel subfamily K member 2 (Homo sapiens) (UniProt O95069); assay: Activation of recombinant human TREK1 expressed in HEK293T cells assessed as change in single channel conductance by outside-out patch electrophysiological analysis; assay type: cell-based
T2 sequence (whole entry): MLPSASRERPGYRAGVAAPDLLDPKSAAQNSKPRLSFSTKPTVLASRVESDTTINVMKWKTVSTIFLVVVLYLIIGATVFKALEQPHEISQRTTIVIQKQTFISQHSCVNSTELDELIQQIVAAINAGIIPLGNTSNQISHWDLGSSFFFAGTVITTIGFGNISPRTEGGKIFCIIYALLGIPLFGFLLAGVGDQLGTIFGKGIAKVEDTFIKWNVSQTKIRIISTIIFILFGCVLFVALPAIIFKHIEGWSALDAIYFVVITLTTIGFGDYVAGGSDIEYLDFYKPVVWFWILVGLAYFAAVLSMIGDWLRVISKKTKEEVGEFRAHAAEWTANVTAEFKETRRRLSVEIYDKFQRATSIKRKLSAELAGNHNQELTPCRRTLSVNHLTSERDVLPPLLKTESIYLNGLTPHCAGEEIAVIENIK
In short: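 Outside-out patches from HEK-293T cells transfected with human TREK-1 (pEGFP-N1). Pipettes 7–15 MΩ. Open probability measured at -60 and +60 mV. Conductance taken as first open-state current amplitude divided by voltage at ±60 mV.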

Mus musculus [5] = assay: Analgesic activity in cerulein-induced mouse model of acute pancreatitis assessed as reduction in myeloperoxidase activity at 10 mg/kg, ip administered at 2 hrs interval for 10 hrs starting from post-first cerulein challenge and measured 12 hrs post-first cerulein challenge; assay type: functional, organism-based; in short: as §2
Mus musculus [6] = assay: Analgesic activity in mouse model of spared nerve injury assessed as reduction in number of hind paw lifting at 5 mg/kg, ip incubated for 30 mins measured within 5 mins by spontaneous pain test; assay type: functional, organism-based
In short: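 SNI mice, day 7, acclimated 3 days on a wire-mesh floor. Compound 5 mg/kg i.p. Starting 30 min after injection, mice were videotaped for 5 min and left hindpaw flinches counted blind; n = 7.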

[7] = target: T3, Potassium channel subfamily K member 13 (Homo sapiens) (UniProt Q9HB14); assay: Activation of recombinant human THIK1 expressed in HEK293T cells assessed as increase in K+ current amplitude at 10 uM by whole cell voltage clamp electrophysiological analysis; assay type: cell-based; in short: as §1
T3 sequence (whole entry): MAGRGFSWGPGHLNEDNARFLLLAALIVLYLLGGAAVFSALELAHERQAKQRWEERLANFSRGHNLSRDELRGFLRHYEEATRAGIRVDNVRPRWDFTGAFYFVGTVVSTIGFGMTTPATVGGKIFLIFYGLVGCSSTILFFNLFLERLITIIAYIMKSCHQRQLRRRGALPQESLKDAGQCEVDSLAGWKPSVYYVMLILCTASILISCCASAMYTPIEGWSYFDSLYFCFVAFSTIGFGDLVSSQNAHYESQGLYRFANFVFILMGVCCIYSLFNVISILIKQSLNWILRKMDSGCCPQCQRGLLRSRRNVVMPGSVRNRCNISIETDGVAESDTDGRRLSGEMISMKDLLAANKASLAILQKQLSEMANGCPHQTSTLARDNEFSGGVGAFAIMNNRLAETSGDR

## Cc1ccc2nc(-c3ccc(NC(=O)[C@@H]4CC[C@H](C(=O)O)C4)cc3)sc2c1
[1]
  Activity: Active
Mus musculus [2]
  Activity: Active
Mus musculus [3]
  Activity: Active
[4]
  Activity: inactive
Mus musculus [5]
  Activity: Active
Mus musculus [6]
  Activity: Active
[7]
  Activity: Active
